For 89 compounds, inhibition results are on record in PubChem BioAssay AID540295 (The Scripps Research Institute Molecular Screening Center, 2011).

Molecules are shown by their SMILES. Out of some 360,000 compounds screened, about 1,700 (0.47%) were called active. For the sample, actives were picked, then their nearest neighbours and some compounds at random. A number with no mark means an inactive call.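 The calls were made as follows: active = inhibition above its plate's cutoff, the mean of tested wells on that plate plus 3 SD (cut at about 29% in these data); inactive = the rest.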

One may read the inhibition as the relative decrease from the control value, in per cent.

Chain of Melanocortin receptor 4 (Homo sapiens) (P32245 whole entry, looked up): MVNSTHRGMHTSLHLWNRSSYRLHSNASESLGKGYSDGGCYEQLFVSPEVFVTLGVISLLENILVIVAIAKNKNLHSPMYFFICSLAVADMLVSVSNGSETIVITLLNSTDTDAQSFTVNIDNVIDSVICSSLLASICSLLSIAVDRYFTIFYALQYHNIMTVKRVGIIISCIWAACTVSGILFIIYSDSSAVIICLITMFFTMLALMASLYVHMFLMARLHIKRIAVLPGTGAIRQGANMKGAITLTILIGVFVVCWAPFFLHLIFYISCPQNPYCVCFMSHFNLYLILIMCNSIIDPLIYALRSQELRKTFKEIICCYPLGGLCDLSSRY

In this assay the target is Melanocortin receptor 4 (Homo sapiens) (UniProt P32245). The assay is described as follows: blockers of MC4R Gs-cAMP response – cell-based, TR-FRET, antagonist arm of biased-ligand search, primary screen (AID 540295).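 Also: 0% = Melanotan II alone and 100% = Melanotan II plus saturating MCL0020.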 The conditions noted are these: MC4R-expressing cells, MTII-stimulated cAMP, LANCE TR-FRET; at 6.5 µM; active compounds read high. The procedure, abridged: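 system = U2OS cells with stable human MC4R expression | also added = Melanotan II challenge after compound preincubation | dosing = one concentration, 6.5 µM nominal | incubation = compound 30 min, challenge 1 h, detection 1 h | measured by = TR-FRET with Eu-cAMP and labeled anti-cAMP, 671 nm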
In the case of `CCOC(=O)c1cc(C)nc(S(C)(=O)=O)c1C#N`, the inhibition was 38.7% (active).
For `CC1(C)Cc2ccccc2/C(=C/C(=O)c2ccccc2)N1`, the inhibition is -4.86%.
Consider `O=C(COC(=O)/C=C/c1cn(-c2ccccc2)nc1-c1cccnc1)Nc1ccc(Cl)cc1Cl`, for which the inhibition was 11.1%.
`CC1(C)CC(N2CCN(C(c3ccccc3)c3ccccc3)CC2)=CC(=[N+]2CCCCC2)C1`: the inhibition was 5.45%.
Turning to `CCOC(=O)C1(C)CCCN(C(=O)c2ccc(F)c(Cl)c2)C1` (centres undefined), the inhibition was -0.84%.
In the case of `Cc1ccc(NC(=O)Cn2c(=O)n(CCC(=O)NC3CCN(Cc4ccccc4)CC3)c(=O)c3ccccc32)cc1`, the inhibition was 8.52%.
As to `COc1ccccc1CC(=O)Nc1ccc(F)cc1F`, the inhibition was 28.9% (active).
With `O=C(COC(=O)[C@H](Cc1ccccc1)NC(=O)c1cccs1)Nc1cc(F)ccc1F`, the inhibition is 31.4% (active).
As to `CN(CC(=O)NC1CCCC1)S(=O)(=O)c1cnc[nH]1`, the inhibition is -1.7%.
Take `O=C(NCC1CCN(Cc2ccccc2Cl)CC1)Nc1cccc(Cl)c1`: the inhibition was 29.6% (active).
For `COc1ccc2c(c1)C(=O)Nc1cc(Cl)ccc1N2`, the inhibition is -3.19%.
In the case of `CC(OC(=O)CCCc1c[nH]c2ccccc12)C(=O)Nc1ccc(S(N)(=O)=O)cc1` (centres undefined), the inhibition is -3.17%.
`COc1ccccc1NC(=O)c1ccc2nc(N3C(=O)CCC3=O)sc2c1`: the inhibition is 35.1% (active).
Take `Cc1ccc(Nc2cc(C)nc3c(C)ccc([N+](=O)[O-])c23)cc1`: the inhibition was -5.69%.
For the compound `COC(=O)[C@H](Cc1ccccc1)NC(=O)[C@@H]1C[C@H]1[C@@H](NC(=O)OCc1ccccc1)c1ccccc1`, the inhibition was 29.7% (active).
As for `CCN(C(=O)CSc1ncnc2sccc12)c1c(N)n(Cc2ccccc2)c(=O)[nH]c1=O`, the inhibition is -1.83%.
With `COc1ccc(CCNC(=O)c2c(C)nn(-c3ccccc3)c2Cl)cc1` the figure was 13.4%; with `C=CC(=O)OCCOCCOCCOCCOC(=O)C=C`, -0.74%; with `O=C(CN1CCCSc2ccccc21)N1CCN(S(=O)(=O)c2ccccc2)CC1`, 5.29%.
As to `O=C(N/N=C\C1CC=CCC1)c1ccc(Br)o1` (centres undefined), the inhibition was 6.38%.
Turning to `CCOC(=O)C(C)n1cnc2sc(C)c(C)c2c1=O` (centres undefined), the inhibition was 31.2% (active).
As to `CC(C)Oc1c(Br)cc(Br)cc1/C=N/NC(N)=S`, the inhibition was 31.4% (active).
Consider `O=C(CCNC(=O)c1ccc([N+](=O)[O-])cc1)Nc1ccccc1N1CCOCC1`, for which the inhibition was 17.3%.
Take `Cn1cccc1C(=O)OCC(=O)c1ccc(Br)s1`: the inhibition is 4.25%.
For `Cc1cc(C(=O)N2CCN(c3ccccn3)CC2)c(C)o1`, the inhibition was -0.72%.
On to `CCOc1ccccc1Oc1cn[nH]c1-c1ccc(OC)cc1O`, for which the inhibition was 2.19%.
With `O=C1/C(=C\c2ccc([N+](=O)[O-])cc2)CS(=O)(=O)C/C1=C/c1ccc([N+](=O)[O-])cc1` the figure was 34.6% (active); with `NC(=O)c1ccc(NC(=O)COC(=O)C(Cc2ccccc2)NC(=O)c2ccccc2)cc1` (centres undefined), 11%; with `COc1ccc(Sc2ccc(NC(=O)c3cccc(Cl)c3)cc2C#N)cc1`, 5.3%.
Take `CCCc1nc2oc3c(OCC)ncnc3c2c2c1COC(C)(C)C2`: the inhibition is 2.51%.
For the compound `CCCCOC(=O)CNc1nnc(SCC(=O)OCC)[nH]c1=O`, the inhibition was 60.6% (active).
`O=C(CN1C(=O)NC2(CCCC2)C1=O)Nc1cc(C(F)(F)F)ccc1N1CCOCC1`: the inhibition was 2.08%.
Turning to `Cc1ccc(C)c(OCCC(=O)OCC(=O)c2ccc3c(c2)NC(=O)CO3)c1`, the inhibition is 2.21%.
With `COc1ccc(/C=C/C(=O)c2c(O)cc(OC)cc2OC)cc1` the figure was -19.9%; with `CN(CC(=O)NCCc1ccccn1)S(=O)(=O)c1ccc(Cl)cc1`, 30.3% (active).
With `CCOC(=O)N1CCN(C(=O)c2ccccc2N(Cc2ccccc2)S(=O)(=O)c2ccc(OC)cc2)CC1` the figure was -11%; with `COc1ccc2sc(-c3ccc(S(C)(=O)=O)cc3)c(C#Cc3cncn3C)c2c1`, 12.3%; with `COc1ccc(CCNC(=O)CCCCCNC(=O)N2CCn3c2nc2ccccc23)cc1OC`, 2.13%.
As for `CNC(=O)C1CN(C(=O)c2cccc(S(=O)(=O)N3CCc4ccccc43)c2)c2ccccc2O1` (centres undefined), the inhibition is 5.06%.
For the compound `COc1cccc(NC(=O)c2nn(-c3ccc(OC)cc3OC)c(=O)c3ccccc23)c1`, the inhibition was -1.09%.
As for `N#CC1=C(N)Oc2[nH]c(=S)[nH]c(=O)c2C12C(=O)Nc1ccccc12` (centres undefined), the figure is -0.32%; as for `O=C(CN1CCCC1)Nc1sc2c(c1C(=O)Nc1ccccc1)CCCC2`, -1.77%.
Regarding `Cc1cc(C)cc(Oc2c(C(F)(F)F)oc3cc(OCC(=O)O)ccc3c2=O)c1`, the inhibition was -2.27%.
On to `Cc1nnc(N/N=C/c2ccccn2)[nH]c1=O`, for which the inhibition was -1.07%.
For the compound `O=C(NC1=CC(=O)c2ccccc2C1=O)c1ccccc1`, the inhibition was 34.6% (active).
On to `COc1ccc(CCCNC(=O)C2Cc3c(-c4cccc(C(N)=O)c4)ccnc3O2)cc1` (centres undefined), for which the inhibition was 2.69%.
As for `Cc1ccnc(NC(=O)c2ccc(Cl)c([N+](=O)[O-])c2)c1`, the inhibition was 23.3%.
As for `O=C(COc1ccc(-n2cnnn2)cc1)Nc1ccccc1Cl`, the inhibition was -4.5%.
With `Cc1sc2nc(-c3ccccc3F)oc(=O)c2c1C`, the inhibition was 2.06%.
With `Cc1ccc2c(c1)C1CN(C)CCC1N2S(=O)(=O)c1ccc(Oc2ccc([N+](=O)[O-])cc2)cc1` (centres undefined) the figure was 2.73%; with `Cc1ccc(C)c(S(=O)(=O)N2CCN(CC(=O)Nc3ccc([N+](=O)[O-])cc3)CC2)c1`, 34.2% (active); with `O=C(NCc1cccnc1)c1cc(S(=O)(=O)N2CCOCC2)c(Cl)cc1Cl`, 2.73%.
Take `CCOc1ccc(-c2nc(N)ncc2-c2ccccc2OC)c(O)c1`: the inhibition is -2.31%.
On to `COc1ccc(/C=C(\C#N)C(=O)NCCCn2ccnc2)cc1`, for which the inhibition was 6.52%.
With `CC(=O)N1CCN(S(=O)(=O)c2c(F)cc(F)c(Cl)c2F)CC1` the figure was 32.7% (active).
With `CCN(CC)C(=O)C1CCCN(Cc2cccc(Cl)c2)C1` (centres undefined) the figure was -1.5%.
On to `CCCOc1ccc(F)cc1-c1cc(C(=O)Nc2ccc(F)c(Cl)c2)[nH]n1`, for which the inhibition is 3.21%.
With `COc1ccccc1N(CC(=O)Nc1c(C)n(C)n(-c2ccccc2)c1=O)S(=O)(=O)c1ccccc1`, the inhibition was -1.81%.
With `O=C(c1ccc2c(c1)C(=O)N(c1ccc(Cl)cc1)C2=O)N1CCN(c2ccccn2)CC1` the figure was 7.23%.
As to `COc1ccccc1-c1n[nH]c2c1[C@H](C)CC[C@H]2C(C)C`, the inhibition is 10%.
Turning to `CCOC(=O)C(CC)Sc1ncnc2c1nnn2-c1ccc(F)cc1` (centres undefined), the inhibition is 9.91%.
`Cn1ccc(=NC=C(C#N)C#N)c2ccccc21`: the inhibition was 27.8%.
For the compound `Cc1coc2cc3oc(=O)c(CCC(=O)O)c(C)c3cc12`, the inhibition was 4.19%.
For `O=C1NC[C@@H](c2ccccc2)OC(=O)[C@H](Cc2ccc(F)cc2)CC/C=C/C[C@H]1CC(=O)N(CCO)Cc1ccccc1`, the inhibition is 7.53%.
For `C=CCn1c(=S)[nH]c2scc(-c3ccco3)c2c1=O`, the inhibition was 29.6% (active).
In the case of `Cc1ccc(NC(=O)C2CC2c2ccccc2)cc1` (centres undefined), the inhibition is 0.14%.
`COc1ccc(Cc2cc(-c3ccc(F)cc3)n[nH]c2=O)cc1`: the inhibition is 9.23%.
Regarding `Cc1cc(=O)oc2cc(NC(=O)C3CC(=O)N(Cc4ccccc4)C3)ccc12` (centres undefined), the inhibition was 15.7%.
For the compound `COC(=O)c1ccc(CSc2ccc(S(=O)(=O)N3CCCCC3)cn2)cc1`, the inhibition was 0.99%.
`Cc1ccc(OCC(=O)Nc2cccc3c2CCCC3)cc1C`: the inhibition is 5.28%.
Consider `COc1ccc(C(=O)N2CCCCC2c2cc(C(=O)Nc3ccc(F)c(Cl)c3)no2)cc1` (centres undefined), for which the inhibition was 16.2%.
On to `Cc1ccc(SC(C)C(=O)NCc2ccc(F)cc2)cc1` (centres undefined), for which the inhibition is -3.51%.
`COc1ccc(Cl)cc1NC(=O)NCC1CCN(Cc2ccccc2F)CC1`: the inhibition is 3.98%.
Regarding `FC(F)Oc1ccccc1NC(=S)Nc1cccc(Cl)c1Cl`, the inhibition is 0.43%.
With `O=S(=O)(c1ccc(SCc2ccc(Br)cc2)nc1)N1CCOCC1` the figure was 5.21%; with `O=C(OCC(=O)N1CCCCCC1)c1cnc(Cl)c(Cl)c1`, 30.5% (active); with `CSc1nnc2c(n1)OC(c1ccsc1)N(C(C)=O)c1ccccc1-2` (centres undefined), 3.07%.
In the case of `CCOC(=O)C1CCN(Cc2nnc(-c3cccc(Br)c3)o2)CC1`, the inhibition is 7.07%.
As for `Cc1ccc(S(=O)(=O)N(CC(=O)N/N=C/c2ccc(F)cc2)c2cccc3cccnc23)cc1`, the inhibition was 15.1%.
`CCCCCCCC(=O)OC(CN1CCCCCC1)CN1CCCC1=O` (centres undefined): the inhibition was 3.62%.
Turning to `Cc1ccc(NC(=O)C(C)OC(=O)C2CC3CCCC(C2)C3=O)cc1S(=O)(=O)N1CCOCC1` (centres undefined), the inhibition was -1.35%.
As to `S=C(Cc1ccc(Cl)cc1)N1CCOCC1`, the inhibition is 2.15%.
With `O=C(N/C(=C\c1ccc(O)cc1)C(=O)N1CCCCC1)c1ccccc1`, the inhibition is 2.84%.
Regarding `[O-][n+]1onc2c1CCc1[nH]c(-c3ccccc3)nc1-2`, the inhibition is 2.02%.
As for `CC=CCn1c(SCCCc2ccccc2)nc2c1c(=O)[nH]c(=O)n2C`, the inhibition was -6.73%.
On to `O=C(CN1CCCSc2ccccc21)N1CCN(S(=O)(=O)c2cccc(F)c2)CC1`, for which the inhibition was 5.01%.
On to `COc1ccccc1NC(=O)/C=C/C(N)=O`, for which the inhibition is 21%.
With `Cc1cccc(OCC(O)Cn2c(N3CCCCC3)nc3c2c(=O)[nH]c(=O)n3C)c1` (centres undefined) the figure was 32.4% (active); with `COc1ccc(CCNC(=O)COC(=O)c2ncc(Cl)c(Cl)c2Cl)cc1OC`, 14.8%.
